Measured values from the EternaBench riboswitch data.

Test system: MS2 coat protein
Test: apparent Kd, MS2 coat protein; higher = weaker binding; RNA-MaP array; FMN 200 µM where present
Outline: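 Green signal was scaled to red-channel RNA signal and control-cluster median Fmax, and the apparent Kd was taken as the median of filtered per-cluster binding-curve fits. The binding series used SNAP-549-labelled MS2 coat protein from 0.7 or 1.5 nM, doubling to 3 µM, on designs transcribed by stalled E. coli RNA polymerase on Illumina sequencing-chip clusters. Each series ran without and then with constant ligand in 100 mM Tris-HCl pH 7.5, 80 mM KCl, 4 mM MgCl2, BSA, DTT, yeast tRNA and Tween-20.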

[1] = designed as: OFF switch for flavin mononucleotide, no ligand
[2] = ligand present: flavin mononucleotide, designed as: OFF switch for flavin mononucleotide
[3] = designed as: ON switch for flavin mononucleotide, no ligand
[4] = ligand present: flavin mononucleotide, designed as: ON switch for flavin mononucleotide

| Sequence | apparent Kd [1] [nM] | apparent Kd [2] [nM] | apparent Kd [3] [nM] | apparent Kd [4] [nM] |
| --- | --- | --- | --- | --- |
| GUCAGCUCGUGAGGAUAUACAUAAUCCUAAGAUCACAUGAGGAUCACCCAUGUAGAAGGCACGAGCUGAUAAGCACGAAAGUGC | 8.89 | 50.2 | – | – |
| GACAUACAUGAGGAUCACCCAUGUACAAACGUACAAGGAUAUGUGUGGAAACCGUACUAUACAGAAGGUGUUUGUC | – | – | 47.6 | 41.5 |
| GGAUAGGACAGAGGAUAUACGUGCUAGAGAUGCUAGCAAAAUUUCCUCACAUGAGGAUCACCCAUGUAGAAGGCUGUCCUAUCG | 15.8 | 393 | – | – |
| ACAUGAGGAUCACCCAUGUGUGCAUAGGAUAUUGAGGAUCAGGGAUGUUUUUUUGGAUAUGCCCACAAGAAGGAUGAAAGUAUU | – | – | 13.2 | 12.6 |
| AUAUGGAAUACAGGAUAUGUAAGUUUUAAGUGUAUUGGUUAUUACUUUACAACAGAAGGGUAUUACAUGAGGAUCACCCAUGUA | – | – | 13.2 | 10.7 |
| GUGCUUUGGGAGAAGGCCGUAUGCAAAGCAUACGGAGGAUAUUCAUACCGGAAACGGACAUGAGGAUCACCCAUGUGGCACAAA | – | – | – | 44.6 |
| GCGAAGAACGAGAAGGCCACUACAUGAGGAUCACCCAUGUCGUGGAGUAUUGGAGGAUAUCGUUAGGCGUCUCAUGAGGACAUA | 5.26 | 5.69 | – | – |
| GGUCCAACAUGAGGAUAUAGCACCUUAUUGGUGCUAGAAGGCGUGUCGAUAGACAUGAGGAUCACCCAUGUAAUAAAUUGGACC | – | – | 793 | 139 |
| GCUGUCGCAUGAGGAUAUGGUCAGCUUUGCUGACCAGAAGGCAUGUCAAUAGACAUGAGGAUCACCCAUGUAGUUAGGGCGGCU | – | – | 571 | 57.4 |
| CUUGUGUUAGGAUAUGCGCCCUGAAGUGGAAGGGCCAGAGAGCAGAAGGGACAUGAGGAUCACCCAUGUGUGAC | 79.7 | 125 | – | – |
| GUCCCGAGGGAGAAGGGCUAGGAGGUCCAGCUUAUGUGUGUUGCAACAUGAGGAUCACCCAUGUAGCAGGAUAUCCCUUGUACA | 52.2 | 219 | – | – |
| GGGCUCGGAGGAUAUACAUGAGGAUCACCCAUGUAUCUGGGUCUUAUUGGGCUCGGGUGUAGAAGGCUGGGUCU | 13.9 | 15.5 | – | – |
| ACGGUUUACCAGAAGGACAUGAGGAUCACCCAUGUAGGAUAUGGGAAGUUGGUCUCCUUCAAAUAAGGCCCUCAGAGCUUCAAA | – | – | 446 | 31.2 |
| GAAUGUUGAGGAUAUACAUGAGGAUCACCCAUGUGUUAGCAGAGUCUGCCCGUCUUCAGUAGAAGGCAACAUUC | 17.2 | 42.4 | – | – |
| UGUCGGAGCAGAGGAUAUUACAUGAGGAUCACCCAUGUAUGAACCAAUAGCUGGAAACAGCAAUGUAAGAAGGCUGCUCCGUCA | 11.9 | 167 | – | – |
| CUGUAAGAUGUAGGAUAUACAAUAAUAUUGUUAGUAGAAGGACAUGAGGAUCACCCAUGUAUAUAAAUUUUAAAUACUUUUGUG | 40.8 | 31.5 | – | – |
| AUAUAAUAUCAGGAUAUGACUAGCUUCGGCUAGUCAGAAGGGAUGACAUGAGGAUCACCCAUGUGAUCAUAUAU | 35.7 | 153 | – | – |
| AACCCUUGUGUUAGGAUAUGUCACUACCAUAUGCGACAGAAGGAACAUGAGGAUCACCCAUGUGAGUUAGCCAA | 42.8 | 91.1 | – | – |
| UGUCCAUAGCAGAAGGACAUAAAUAACCAUGAAAACAUGAGGAUCACCCAUGUAGGAUAUGCUAUGGACUAAGAGCGAAAGCUC | 5.38 | 17.8 | – | – |
| GGAUAGGACAGAGGAUAUACGUGCUAGAGAUACUAGCAAUAUUUCCUCACAUGAGGAUCACCCAUGUAGAAGGCUGUCCUAUCG | 6.26 | 73.7 | – | – |
| GGACGUCCCAUUAACAUGAGGAUCACCCAUGUCAAAAGACAUGAGGAUAUGCAUCCUAAUUGGAUGCAGAAGGCAUGGACGUCC | – | – | 1180 | 87.3 |
| CAGCGAUAGCUGAACAAUCUAUCACAGGAUAUUCAUAAAACAUGAGGAUCACCCAUGUGAAAUUGGGAGAAGGGUGAUAGAUUG | – | – | 10.8 | 5.04 |
| GUAGAGUCAGGAUAUACGAGAUCGAAAGAUCAGUAAUCCUCACAUGAGGAUCACCCAUGUAGAAGGGACUCUAC | 23.4 | 344 | – | – |
| UUAAAUCAUGUAGGAUAUGCAUGGCGAAGCUACGCAGAAGGACAUGAGGAUCACCCAUGUUAUAGCUUCCCAGUUCGGAGGCAA | 63.8 | 230 | – | – |
| GAUUUCGCAUGAGGAUAUGCUCGCAUUUCAAGAGCAGAAGGUAUGUCAUUAGACAUGAGGAUCACCCAUGUAGUUAAGAUUGAA | – | – | 186 | 34.9 |
| UUUUUACAUGAGGAUCACCCAUGUCAGGAUAUGCUUAUAUUUUAUUAUUUUAUUUUUUGCAGAAGGGACUAUUA | 91.8 | 68 | – | – |
| AAAAAAAAAAGGCAGGAUAUCUAAAAAAAAACAUGAGGAUCACCCAUGUAAAAAAAAAAAAAGUGGGAGAAGGGCCAAAAAAAAAA | – | – | 35.9 | 18.1 |
| GUAGGGUCAGGAUAUACUGGCUGAGGGAUGUAUUGUAGUUGGUAGAAGGGACAUGAGGAUCACCCAUGUAAGAA | 36 | 26.1 | – | – |

| Sequence | apparent Kd [1] [nM] | apparent Kd [2] [nM] | apparent Kd [3] [nM] | apparent Kd [4] [nM] |
| --- | --- | --- | --- | --- |
| UCUGGAGCAGGAUAUGCAUUCGUGCUUCGGCACGUAAGGUCACAUGAGGAUCACCCAUGUAGAAGGGCUCCAGA | 19.2 | 34 | – | – |
| ACAUGAUAUGUAGGAUAUCACAUUAAUUGAUUCAUAUUUCAAUAUAGCAUUUGAGAAGGACAUUUACAUGAGGAUCACCCAUGU | 9.18 | 8.64 | – | – |
| AAGUAGUGAGGAUAUACAUGGAUAUACAUUCAUGUGGACCUACAUGAGGAUCACCCAUGUAGAAGGCACUAAUA | 33.8 | 28.6 | – | – |
| CUGAUGUUAGGAUAUCAGGCUGCGCGCGAAGGCGGACGGCAUGAGAAGGAACAUGAGGAUCACCCAUGUGACGA | 32.6 | 103 | – | – |
| UACAGACAUGAGGAUCACCCAUGUGAGGAUAUCGAUAACGAUAACAUAAUAUAAACGGCGAGAAGGCACAGCAU | 31.7 | 34.9 | – | – |
| ACAGGCUUCGAGAAGGACAUGAGGAUCACCCAUGUGCGUGUGAAGCAGCCGUGAGGCUGCAUCAUGUAGGAUAUCGGAGUCUGA | 75.5 | 559 | – | – |
| CUGUAACAUGAGGAUCACCCAUGUCAGGAUAUCUAUCAUAGCAUCGAAAGAUGCGGGUAGAGAAGGGACUAUCC | 17 | 18.2 | – | – |
| AUGCUAGUGUGAGGAUAUUAGGCUACAUGAGGAUCACCCAUGUUGAUCAUGAGGAUCACCCAUGAUAAGAAGGUACAUUAGCAU | 88.1 | 108 | – | – |
| CAGGUAGACUGAGGAUAUACAAGACUUAGUCUAUCUAGGUCAAAAUCCACAUGAGGAUCACCCAUGUAGAAGGCAGUCUGCCUG | 17.6 | 46.8 | – | – |
| CCAGAGUGAGGAUAUGCAUAAAGGUGCUGUCCCGUGGCUUGACAUGAGGAUCACCCAUGUAGAAGGUGCGUUGU | 48.7 | 40.3 | – | – |
| GCGUCAUGCAGAGGAUAUUGUUGCGGAUCUCUAUAAGAAGGCUGUACAUGAGGAUCACCCAUGUCACCACAUGAGGGUCACGUG | 22.1 | 41.2 | – | – |
| AAGGGAUGAGCGUAGGAUAUAGGAGAAGUGACAUGAGGAUCACCCAUGUAAAAGGAGGGAUGAGACUAGAAGGACGAGGUAGGAG | – | – | 107 | 125 |
| AUGUGGUGCGUAGGAUAUCAUUGAGGAAAACCCUGAGAAGGACGUGAGGACAUGAGGAUCACCCAUGUGGAUCACCCAUGUCAU | 237 | 237 | – | – |
| CUUUUGUCAGGAUAUGAGUAGUAGAACAAUAGUACUACUACUCAGAAGGGACAUGAGGAUCACCCAUGUUCCUC | 16.6 | 50.5 | – | – |
| CAACAGUCAGGAUAUGCAAAAAAAACGCAACGCAAAAAAAAGCAGAAGGGACAUGAGGAUCACCCAUGUUGUCG | 30.2 | 26.3 | – | – |
| GUUGGGUGUCAUGUCGCACAUGAGGAUCACCCAUGUAGGAGGUAGGAUAUCCACGAGUAACAAGAGGAGAAGGGCCGUUAGCGU | 27.9 | 33.6 | – | – |
| CUUUUGUGAGGAUAUCAGUAGUAAAAAAAUAAAAUUUCUACUGAGAAGGCACAUGAGGAUCACCCAUGUUCCUC | 34 | 184 | – | – |
| GGAAAUCAUGUAGGAUAUGCAUGGCGAAGCUACGCAGAAGGACAUGAGGAUCACCCAUGUUAAAGCUACCGAGUUCGGUGGCAA | 180 | 148 | – | – |
| UGAUUCGAGGCUAAGCCUCCAUCACAGGAUAUGCACGAGACAUGAGGAUCACCCAUGUGGCGAAGGCAGAAGGGUGAUACGUCU | – | – | 197 | 24.6 |
| UUGGACGUCGUAGGAUAUGUAGGAUAUUCCUACAUGAGGAUCACCCAUGUCGACAUGGAAGAAGGACAGAAGGACGAUGUCCAU | – | – | 238 | 4.22 |
| GAGGAUUUUUAGCUGACAUGAGGAUCACCCAUGUCUUGACCCAGAAGGGCGUGGGAUUCCCAACCGCAGGAUAUGGAUAGUCGG | – | – | 64.8 | 35.7 |
| CGCAACUCUUCACAUGUAAACAUGAGGAUCACCCAUGUAUUGAGAAGGAGGAAGAAGAGAGAUUCCUAGGAUAUCAGAGUUGCG | 6.42 | 5.84 | – | – |
| UCGUAUAUACAAGGAUAUCAAUUAUUGCUAAAUACAACAUGAGGAUCACCCAUGUAACUAUGGAGUGAGAAGGUGUAAUGACUU | – | – | 740 | 603 |
| GUAUGAGCGAUAGGAUAUACUGAGAUUGAAUGGGUAGAAGGAUUUCUUGUGGGAAAGACAUGAGGAUCACCCAUGUCACGGACC | – | – | 291 | 148 |
| ACUUCACAUGAGGAUCACCCAUGUCAGGCCGGACUAGGAUAUUAUCAACCAGAGUAACCAUAAGAAGGAGUAGGAA | – | – | 64.4 | 78.4 |
| UUUACGAAAGUCGAACGAUGUAGCAGAAGGACAUGAGGAUCACCCAUGUCAGCUGUAACAGCCAUGUAGGAUAUGCUACAUCCC | 5.24 | 6.49 | – | – |
| UCCACUGCUGAGAAGGGAUACGGCUGGGUCGCAUCAGGAUAUCGAUACAGUGCAGCAUGAGGACAUGAGGAUCACCCAUGUGUG | – | – | 81 | 27 |
